Data published in ChEMBL document CHEMBL5058577, “EUbOPEN Chemogenomics Library 2 (Multiplex)” (2022).

Tested on: Fibroblast
Test: Multiplex assay against human fibroblast
Type: toxicity, cell-based
Summary of the method: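 Imaging took place on a CQ1 microscope at 37°C and 5% CO2 once compound had been added to live cells stained at seeding with Hoechst33342, BioTracker Green Microtubule Cytoskeleton Dye, MitoTracker Red and Annexin V Alexa Fluor 680. CellPathfinder machine-learning gating classed cells as Hoechst high-intensity objects or normal cells, classed normal cells as having healthy, pyknosed or fragmented nuclei, and classed pyknosed cells as mitotic or apoptotic. Tubulin, mitochondrial-mass and membrane-permeability phenotypes are per cents of the healthy-nucleus cells.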

[1] = 12 h, 1 µM, compound concentration 1 uM, replicate 1
[2] = 12 h, 1 µM, compound concentration 1 uM, replicate 2
[3] = 12 h, 10 µM, compound concentration 10 uM, replicate 1
[4] = 12 h, 10 µM, compound concentration 10 uM, replicate 2
[5] = 24 h, 1 µM, compound concentration 1 uM, replicate 1
[6] = 24 h, 1 µM, compound concentration 1 uM, replicate 2
[7] = 24 h, 10 µM, compound concentration 10 uM, replicate 1
[8] = 24 h, 10 µM, compound concentration 10 uM, replicate 2
[9] = 48 h, 1 µM, compound concentration 1 uM, replicate 1
[10] = 48 h, 1 µM, compound concentration 1 uM, replicate 2
[11] = 48 h, 10 µM, compound concentration 10 uM, replicate 1
[12] = 48 h, 10 µM, compound concentration 10 uM, replicate 2

COC[C@@H](c1ccc(C(F)(F)F)cc1)N1CCN(C2(C)CCN(C(=O)c3c(C)ncnc3C)CC2)C[C@@H]1C.O=C(O)/C=C\C(=O)O [VICRIVIROC MALEATE]
Population Apoptotic (%) [1]: 36%
Population Fragmented Nuclei (%) [1]: 23%
Population Healthy Nuclei (%) [1]: 53%
Population Hoechst High Intensity Objects (%) [1]: 4%
Population Membrane Permeable-Phenotype (%) [1]: 2%
Population Mitochondria Different-Phenotype (%) [1]: 11%
Population Mitotic Cells (%) [1]: 63%
Population Normal (%) [1]: 95%
Population Pyknosed Nuclei (%) [1]: 22%
Population Tubulin-Different-Phenotype (%) [1]: 16%
Total Cell Count [1]: 138
Population Healthy Nuclei (%) [2]: 51%
Population Membrane Permeable-Phenotype (%) [2]: 5%
Population Mitochondria Different-Phenotype (%) [2]: 13%
Population Pyknosed Nuclei (%) [2]: 25%
Population Tubulin-Different-Phenotype (%) [2]: 41%
Total Cell Count [2]: 190
Population Apoptotic (%) [3]: 58%
Population Fragmented Nuclei (%) [3]: 26%
Population Healthy Nuclei (%) [3]: 59%
Population Hoechst High Intensity Objects (%) [3]: 17%
Population Membrane Permeable-Phenotype (%) [3]: 2%
Population Mitochondria Different-Phenotype (%) [3]: 4%
Population Mitotic Cells (%) [3]: 41%
Population Normal (%) [3]: 82%
Population Pyknosed Nuclei (%) [3]: 14%
Population Tubulin-Different-Phenotype (%) [3]: 45%
Total Cell Count [3]: 208
Population Apoptotic (%) [4]: 33%
Population Fragmented Nuclei (%) [4]: 48%
Population Healthy Nuclei (%) [4]: 33%
Population Hoechst High Intensity Objects (%) [4]: 20%
Population Membrane Permeable-Phenotype (%) [4]: 12%
Population Mitotic Cells (%) [4]: 66%
Population Normal (%) [4]: 79%
Population Pyknosed Nuclei (%) [4]: 18%
Population Tubulin-Different-Phenotype (%) [4]: 67%
Total Cell Count [4]: 186
Population Apoptotic (%) [5]: 66%
Population Fragmented Nuclei (%) [5]: 21%
Population Healthy Nuclei (%) [5]: 57%
Population Hoechst High Intensity Objects (%) [5]: 3%
Population Membrane Permeable-Phenotype (%) [5]: 1%
Population Mitochondria Different-Phenotype (%) [5]: 7%
Population Mitotic Cells (%) [5]: 33%
Population Normal (%) [5]: 96%
Population Pyknosed Nuclei (%) [5]: 20%
Population Tubulin-Different-Phenotype (%) [5]: 18%
Total Cell Count [5]: 138
Population Apoptotic (%) [6]: 30%
Population Fragmented Nuclei (%) [6]: 28%
Population Healthy Nuclei (%) [6]: 50%
Population Membrane Permeable-Phenotype (%) [6]: 8%
Population Mitochondria Different-Phenotype (%) [6]: 20%
Population Mitotic Cells (%) [6]: 69%
Population Pyknosed Nuclei (%) [6]: 21%
Population Tubulin-Different-Phenotype (%) [6]: 41%
Total Cell Count [6]: 204
Population Apoptotic (%) [7]: 73%
Population Fragmented Nuclei (%) [7]: 23%
Population Healthy Nuclei (%) [7]: 64%
Population Hoechst High Intensity Objects (%) [7]: 12%
Population Membrane Permeable-Phenotype (%) [7]: 0%
Population Mitochondria Different-Phenotype (%) [7]: 5%
Population Mitotic Cells (%) [7]: 26%
Population Normal (%) [7]: 87%
Population Pyknosed Nuclei (%) [7]: 11%
Population Tubulin-Different-Phenotype (%) [7]: 42%
Total Cell Count [7]: 196
Population Apoptotic (%) [8]: 42%
Population Fragmented Nuclei (%) [8]: 46%
Population Healthy Nuclei (%) [8]: 39%
Population Hoechst High Intensity Objects (%) [8]: 21%
Population Membrane Permeable-Phenotype (%) [8]: 8%
Population Mitochondria Different-Phenotype (%) [8]: 12%
Population Mitotic Cells (%) [8]: 57%
Population Normal (%) [8]: 78%
Population Pyknosed Nuclei (%) [8]: 14%
Population Tubulin-Different-Phenotype (%) [8]: 60%
Total Cell Count [8]: 183
Population Apoptotic (%) [9]: 59%
Population Fragmented Nuclei (%) [9]: 21%
Population Healthy Nuclei (%) [9]: 56%
Population Hoechst High Intensity Objects (%) [9]: 3%
Population Membrane Permeable-Phenotype (%) [9]: 0%
Population Mitochondria Different-Phenotype (%) [9]: 7%
Population Mitotic Cells (%) [9]: 40%
Population Normal (%) [9]: 96%
Population Pyknosed Nuclei (%) [9]: 21%
Population Tubulin-Different-Phenotype (%) [9]: 34%
Total Cell Count [9]: 127
Population Apoptotic (%) [10]: 53%
Population Fragmented Nuclei (%) [10]: 33%
Population Healthy Nuclei (%) [10]: 50%
Population Hoechst High Intensity Objects (%) [10]: 5%
Population Membrane Permeable-Phenotype (%) [10]: 9%
Population Mitochondria Different-Phenotype (%) [10]: 19%
Population Mitotic Cells (%) [10]: 46%
Population Normal (%) [10]: 95%
Population Pyknosed Nuclei (%) [10]: 15%
Population Tubulin-Different-Phenotype (%) [10]: 58%
Total Cell Count [10]: 180
Population Apoptotic (%) [11]: 73%
Population Fragmented Nuclei (%) [11]: 23%
Population Healthy Nuclei (%) [11]: 65%
Population Hoechst High Intensity Objects (%) [11]: 14%
Population Membrane Permeable-Phenotype (%) [11]: 0%
Population Mitochondria Different-Phenotype (%) [11]: 5%
Population Mitotic Cells (%) [11]: 26%
Population Normal (%) [11]: 85%
Population Pyknosed Nuclei (%) [11]: 10%
Population Tubulin-Different-Phenotype (%) [11]: 48%
Total Cell Count [11]: 206
Population Apoptotic (%) [12]: 53%
Population Fragmented Nuclei (%) [12]: 54%
Population Healthy Nuclei (%) [12]: 35%
Population Hoechst High Intensity Objects (%) [12]: 20%
Population Membrane Permeable-Phenotype (%) [12]: 9%
Population Mitochondria Different-Phenotype (%) [12]: 10%
Population Mitotic Cells (%) [12]: 46%
Population Normal (%) [12]: 79%
Population Pyknosed Nuclei (%) [12]: 9%
Population Tubulin-Different-Phenotype (%) [12]: 61%
Total Cell Count [12]: 193
